According to ChEMBL document CHEMBL1139309, “Novel fluorinated pseudopeptides as proteasome inhibitors” (Bioorg Med Chem Lett, 2009):
Active and inactive are the calls of the source. The calls are words filed in the database; no cut-off is given here.

Experiments:
[1] = species: Oryctolagus cuniculus; test: (§1) Inhibition of trypsin-like activity of rabbit 20S proteasome
How it was run: (§2)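 Trypsin-like activity of rabbit 20S proteasome was followed by Boc-LRR-AMC hydrolysis over 45 min at 37 °C, with and without compound (0.1–200 µM). Buffer was pH 7.5 20 mM Tris, 1 mM DTT and 10% glycerol, with no SDS. Values are IC50 or % inhibition at 100 µM, as means of three experiments.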

[2] = species: Oryctolagus cuniculus; test: (§3) Inhibition of post-acid activity of rabbit 20S proteasome
How it was run: (§4)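 Rabbit 20S proteasome was run at 37 °C, pH 7.5, for 45 min, with and without compound (0.1–200 µM). Fluorogenic substrates were Suc-LLVY-AMC for chymotrypsin-like activity and Z-LLE-βNA for post-acid activity. Buffer was 20 mM Tris, 1 mM DTT, 10% glycerol and 0.02% (w/v) SDS. IC50 or % inhibition at 100 µM is the mean of three experiments.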

[3] = (§5) Inhibition of chymotrypsin-like activity of rabbit 20S proteasome; set-up: species or system Oryctolagus cuniculus; how it was run: as §4
[4] = as §1; set-up: species or system Oryctolagus cuniculus; how it was run: as §2
[5] = biological target: T1, Calpain-1 catalytic subunit (Homo sapiens) (UniProt P07384); test: Inhibition of calpain 1
T1 sequence (whole entry): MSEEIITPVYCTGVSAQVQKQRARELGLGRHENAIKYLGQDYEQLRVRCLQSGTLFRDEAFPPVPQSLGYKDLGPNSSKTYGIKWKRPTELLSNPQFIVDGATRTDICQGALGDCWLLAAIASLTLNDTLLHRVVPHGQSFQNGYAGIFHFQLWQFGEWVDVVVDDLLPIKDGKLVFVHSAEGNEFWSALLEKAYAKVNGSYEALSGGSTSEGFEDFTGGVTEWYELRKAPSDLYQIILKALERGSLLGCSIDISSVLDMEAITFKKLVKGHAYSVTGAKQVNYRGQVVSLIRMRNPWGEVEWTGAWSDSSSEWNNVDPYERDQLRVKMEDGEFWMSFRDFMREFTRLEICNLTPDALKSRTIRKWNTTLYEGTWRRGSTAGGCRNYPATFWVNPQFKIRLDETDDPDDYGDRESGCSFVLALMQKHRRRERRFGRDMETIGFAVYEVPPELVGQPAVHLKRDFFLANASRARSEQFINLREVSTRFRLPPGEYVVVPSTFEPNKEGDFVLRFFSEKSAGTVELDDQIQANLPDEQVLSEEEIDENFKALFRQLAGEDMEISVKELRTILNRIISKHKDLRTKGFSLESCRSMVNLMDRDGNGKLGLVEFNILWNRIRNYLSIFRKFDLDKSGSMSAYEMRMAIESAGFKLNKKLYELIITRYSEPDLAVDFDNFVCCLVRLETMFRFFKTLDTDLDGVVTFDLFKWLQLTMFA
How it was run: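 Purified calpain I was assayed at 37 °C with Suc-LLVY-AMC substrate in 50 mM Tris–HCl (pH 7.2), 10 mM DTT and 2 mM CaCl2.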

[6] = biological target: Cathepsin B (Homo sapiens) (UniProt P07858); test: Inhibition of CTSB
How it was run: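 Cathepsin B was assayed at 37 °C using Z-RR-AMC substrate in 352 mM KH2PO4 (pH 6), 48 mM NaHPO4, 1 mM EDTA and 1 mM DTT.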

[7] = species: Oryctolagus cuniculus; test: as §5; how it was run: as §4
[8] = as §3; set-up: species or system Oryctolagus cuniculus; how it was run: as §4
[9] = test system: HeLa; test: Inhibition of chymotrypsin-like activity of 20S proteasome in human HeLa cells at 50 uM after 1.5 hrs by chemiluminescent assay
[10] = species: Oryctolagus cuniculus; test: Inhibition of trypsin-like activity of rabbit 20S proteasome at 100 uM; how it was run: as §2

SMILES | Activity [1] | Activity [2] | IC50 [3] | IC50 [4] | Activity [5] | Activity [6] | Activity [7] | IC50 [8] | inhibition [9] | inhibition [10]
COC(=O)[C@H](Cc1ccccc1)NC(=O)CC(NNC(=O)Cc1cccc(Oc2ccccc2)c1)C(F)(F)F (mixture of isomers) | inactive | inactive | – | – | – | – | – | – | – | –
COC(=O)[C@H](Cc1ccccc1)NC(=O)CC(NNC(=O)[C@@H](N)CCCCNC(=O)OCc1ccccc1)C(F)(F)F (mixture of isomers) | – | inactive | 5.9 µM | 4.4 µM | inactive | inactive | – | – | – | –
COC(=O)[C@H](Cc1ccccc1)NC(=O)CC(NNC(=O)[C@H](CCCCNC(=O)OCc1ccccc1)NC(=O)OC(C)(C)C)C(F)(F)F (mixture of isomers) | – | inactive | – | – | – | – | inactive | – | – | –
COC(=O)[C@H](Cc1ccccc1)NC(=O)CC(NNC(=O)[C@H](CCCCN)NC(=O)Cc1cccc(Oc2ccccc2)c1)C(F)(F)F (mixture of isomers) | – | – | 1.6 µM | 8.4 µM | inactive | inactive | – | 2.7 µM | 20% | –
COC(=O)[C@H](Cc1ccccc1)NC(=O)CC(NNC(=O)[C@H](CCCCN)NC(=O)OC(C)(C)C)C(F)(F)F (mixture of isomers) | – | – | 32 µM | – | inactive | inactive | – | 6 µM | – | 30%
COC(=O)[C@H](Cc1ccccc1)NC(=O)CC(NNC(=O)[C@H](Cc1ccc(OC)c(OC)c1)NC(=O)Cc1cccc(Oc2ccccc2)c1)C(F)(F)F (mixture of isomers) | – | – | 85 µM | – | – | – | – | 72 µM | – | –
COC(=O)[C@H](Cc1ccccc1)NC(=O)CC(NNC(=O)[C@H](CCCCNC(=O)OCc1ccccc1)NC(=O)Cc1cccc(Oc2ccccc2)c1)C(F)(F)F (mixture of isomers) | inactive | – | – | – | – | – | inactive | 200 µM | – | –
